The source of these data is ChEMBL document CHEMBL1145019, “The power of visual imagery in drug design. Isopavines as a new class of morphinomimetics and their human opioid receptor binding activity” (J Med Chem, 2003).

The source made the active and inactive calls. The rule behind the calls is not given here.

Test [1] has as its target Kappa-type opioid receptor (Homo sapiens, UniProt P41145). Put plainly: biochemical. It counts as cell-based, HEK293.
Test [2] deals with T1, Mu-type opioid receptor (Homo sapiens, UniProt P35372). Put plainly: biochemical. It counts as cell-based, HEK293.
Test [3] has as its target Delta-type opioid receptor (Homo sapiens, UniProt P41143). Put plainly: In vitro binding affinity against cloned human Opioid receptor delta 1 expressed in HEK 293S cells. It counts as cell-based, HEK293. The procedure, abridged:
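Compounds tested at 5 or 10 concentrations in duplicate, in 50 mM Tris, 3 mM MgCl2, 1 mg/mL BSA, pH 7.4. Bound radioactivity measured at equilibrium by filtration. Nonspecific binding defined with 10 µM naloxone. IC50 from a two-parameter logistic fit.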

Test [4] in a line: Selectivity of mu IC50 to that of delta IC50 was calculated; NA means Insufficient binding potency. The procedure, abridged:
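Ratio = delta IC50 / mu IC50, from radioligand displacement on HEK-293S P2 membranes expressing human receptors. […] Tris 50 mM, MgCl2 3 mM, BSA 1 mg/mL, pH 7.4. Filtration at equilibrium; 10 µM naloxone defined nonspecific binding. IC50 from logistic fits.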

For test [5], the target named is T1, Mu-type opioid receptor. Put plainly: Tested for effective concentration against cloned human Opioid receptor mu 1. The gist of the method: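 GTP[γ]35S binding using HEK-293S membranes expressing hμ (0.2 pmol/mg protein). Filtration after 1 h. Stimulated binding defined with 30 µM DAMGO. EC50 from a three-parameter logistic fit.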

Chain of Delta-type opioid receptor (P41143 whole entry): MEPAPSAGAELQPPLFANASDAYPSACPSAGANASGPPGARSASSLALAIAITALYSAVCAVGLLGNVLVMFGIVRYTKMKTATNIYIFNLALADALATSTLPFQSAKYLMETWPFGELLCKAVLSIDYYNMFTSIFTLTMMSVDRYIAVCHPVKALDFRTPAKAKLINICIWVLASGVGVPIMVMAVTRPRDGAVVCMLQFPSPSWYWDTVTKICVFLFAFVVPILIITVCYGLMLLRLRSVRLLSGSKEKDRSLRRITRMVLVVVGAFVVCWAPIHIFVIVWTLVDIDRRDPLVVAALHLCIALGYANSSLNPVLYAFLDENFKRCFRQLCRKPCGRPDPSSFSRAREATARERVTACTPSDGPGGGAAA
T1 sequence (P35372 whole entry): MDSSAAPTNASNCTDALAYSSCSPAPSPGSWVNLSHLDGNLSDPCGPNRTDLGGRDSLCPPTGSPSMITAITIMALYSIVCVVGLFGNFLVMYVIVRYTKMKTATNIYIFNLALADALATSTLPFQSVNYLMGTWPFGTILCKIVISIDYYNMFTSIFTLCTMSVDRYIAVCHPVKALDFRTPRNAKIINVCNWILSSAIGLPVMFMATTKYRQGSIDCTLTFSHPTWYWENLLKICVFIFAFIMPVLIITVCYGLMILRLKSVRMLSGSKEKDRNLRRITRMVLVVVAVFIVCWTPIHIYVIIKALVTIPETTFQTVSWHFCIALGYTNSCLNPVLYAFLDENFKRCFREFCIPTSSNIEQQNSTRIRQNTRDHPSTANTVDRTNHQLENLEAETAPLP
Chain of Kappa-type opioid receptor (P41145 whole entry): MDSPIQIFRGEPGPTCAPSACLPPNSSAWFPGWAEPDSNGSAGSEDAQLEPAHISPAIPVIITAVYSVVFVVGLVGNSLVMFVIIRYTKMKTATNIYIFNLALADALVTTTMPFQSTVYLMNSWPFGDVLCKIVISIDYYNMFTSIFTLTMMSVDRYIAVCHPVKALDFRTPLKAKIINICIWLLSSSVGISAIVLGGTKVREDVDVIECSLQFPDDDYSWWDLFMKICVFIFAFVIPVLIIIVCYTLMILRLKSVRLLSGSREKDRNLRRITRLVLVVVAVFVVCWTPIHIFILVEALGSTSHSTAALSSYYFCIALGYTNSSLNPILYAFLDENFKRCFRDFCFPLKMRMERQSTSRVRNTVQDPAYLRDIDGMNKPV

By IC50 is commonly meant the concentration that gives 50% inhibition. Low readings indicate inhibition by little substance, high ones a need for much substance. Take `C[C@@H]1[C@H]2c3cc(N4CCN(C)CC4)ccc3C[C@@H](c3ccc(N4CCN(C)CC4)cc32)N1CC1CC1`: the 50% inhibitory concentration (IC50) in test [1] was 1600 nM; in test [2], 690 nM; in test [3], 2040 nM.
For `CN1CC[C@]23CCCC[C@H]2[C@H]1Cc1ccc(O)cc13` [LEVORPHANOL], the half-maximal inhibitory concentration (IC50) in test [1] stood at 4 nM; in test [3] it was 5.1 nM.
In the case of `c1ccc2c(c1)C[C@@H]1c3ccccc3[C@H]2[C@@H]2CCCCN12`, the IC50 in test [1] was 7400 nM; in test [2], 390 nM; in test [3], more than 10000 nM.
In the same order, the values of `c1ccc2c(c1)C[C@H]1c3ccccc3[C@H]2[C@@H]2CCCN12` are 6100 nM, 59 nM and more than 7800 nM.
Taken in the same sequence, the figures for `C[C@@H]1[C@H]2c3cc(O)ccc3C[C@@H](c3ccc(O)cc32)N1C` were 961 nM, 16 nM and 1300 nM.
Taken in the same sequence, the figures for `Oc1ccc2c(c1)[C@H]1c3cc(O)ccc3[C@H](C2)N2CCC[C@@H]12` were 7200 nM, 130 nM and 3800 nM.
On to `C[C@@H]1[C@H]2c3cc(Nc4ccccc4)ccc3C[C@@H](c3ccc(Nc4ccccc4)cc32)N1C`, for which the IC50 in test [1] was found to be 3600 nM; in test [2] it was 56 nM; in test [3] it was 530 nM.
Taken in the same sequence, the figures for `Brc1ccc(CNc2ccc3c(c2)[C@H]2c4cc(NCc5ccc(Br)cc5)ccc4[C@H](C3)N3CCC[C@@H]23)cc1` were 7000 nM, 120 nM and 5300 nM.
In the same order, the values of `Fc1ccc2c(c1)[C@H]1c3cc(F)ccc3[C@H](C2)N2CCC[C@@H]12` are more than 6400 nM, 103 nM and more than 10000 nM.
In the same order, the values of `C[C@H]1[C@H]2c3ccccc3C[C@H](c3ccccc32)N1C` are more than 10000 nM, 611 nM and more than 10000 nM.
For the compound `COc1ccc2c(c1)[C@H]1c3cc(OC)ccc3[C@H](C2)N(C)[C@@H]1C`, the IC50 is more than 10000 nM in test [1], 420 nM in test [2] and more than 10000 nM in test [3]. Moreover, the NA entry in test [4] is “inactive”.
Turning to `COc1ccc2c(c1)[C@H]1c3cc(OC)ccc3[C@H](C2)N(CC2CC2)[C@@H]1C`, the concentration for half-maximal inhibition (IC50) in test [1] was found to be 5330 nM; in test [2], 1030 nM; in test [3] it was 6630 nM.
A word on the EC50: it is the concentration needed to bring the measured effect to its halfway point. As for `C[C@@H]1[C@H]2c3cc(NCc4ccccc4)ccc3C[C@@H](c3ccc(NCc4ccccc4)cc32)N1C`, in test [5], the EC50 stood at 4300 nM. In addition, the IC50 is 640 nM in test [1], 8 nM in test [2] and 120 nM in test [3].
With `COc1cc2c(cc1OC)[C@H]1c3cc(OC)c(OC)cc3[C@H](C2)N(CC2CC2)[C@@H]1C`, the IC50 in test [1], in test [2] and in test [3] was more than 10000 nM in each case. In addition, the NA result in test [4] is “inactive”.
For `COc1cc2c(cc1OC)[C@H]1c3cc(OC)c(OC)cc3[C@H](C2)N(C)[C@@H]1C`, the IC50 in test [1], in test [2] and in test [3] was more than 10000 nM in each case. In addition, the NA result in test [4] is “inactive”.
As to `Brc1ccc2c(c1)[C@H]1c3cc(Br)ccc3[C@H](C2)N2CCC[C@@H]12`, the IC50 is 7400 nM in test [1], 500 nM in test [2] and 5020 nM in test [3].
On to `C[C@@H]1[C@H]2c3cc(O)ccc3C[C@@H](c3ccc(O)cc32)N1CC1CC1`, for which the results for the concentration for half-maximal inhibition (IC50) in test [1], in test [2] and in test [3] were 204 nM, 6.4 nM and 460 nM, respectively.
Regarding `C[C@@H]1[C@H]2c3ccccc3C[C@@H](c3ccccc32)N1CC1CC1`, the 50% inhibitory concentration (IC50) in test [1] is more than 10000 nM; in test [2] it was 1080 nM; in test [3], more than 10000 nM.
For the compound `CC(=O)Oc1ccc2c(c1)[C@H]1c3cc(OC(C)=O)ccc3[C@H](C2)N(C)[C@@H]1C`, the IC50 in test [1] was more than 9500 nM; in test [2], 200 nM; in test [3] it was more than 4700 nM.
In the same order, the values of `CC(=O)Oc1ccc2c(c1)[C@H]1c3cc(OC(C)=O)ccc3[C@H](C2)N(CC2CC2)[C@@H]1C` are 2020 nM, 44 nM and 3300 nM.
On to `CC(C)[C@H]1[C@H]2c3ccccc3C[C@H](c3ccccc32)N1C`, for which the IC50 is 3410 nM in test [1], 695 nM in test [2] and more than 10000 nM in test [3].
In the same order, the values of `C[C@@H]1[C@H]2c3ccccc3C[C@@H](c3ccccc32)N1C` are more than 75000 nM, 230 nM and more than 10000 nM.
Taken in the same sequence, the figures for `C[C@@H]1[C@H]2c3cc(N4CCN(C)CC4)ccc3C[C@@H](c3ccc(N4CCN(C)CC4)cc32)N1C` were 3200 nM, 53 nM and 2500 nM.
Taken in the same sequence, the figures for `CC(C)C[C@H]1[C@H]2c3ccccc3C[C@H](c3ccccc32)N1C` were 2970 nM, 1010 nM and more than 8700 nM.
With `C[C@H]1N[C@@H]2Cc3ccccc3[C@H]1c1ccccc12`, the figures for the IC50 in test [1], in test [2] and in test [3] were more than 10000 nM, 650 nM and more than 10000 nM, respectively.
For `C[C@@H]1[C@H]2c3cc(N4CCOCC4)ccc3C[C@@H](c3ccc(N4CCOCC4)cc32)N1C`, the figures for the concentration for half-maximal inhibition (IC50) in test [1], in test [2] and in test [3] were more than 10000 nM, 690 nM and 7500 nM, respectively.
Taken in the same sequence, the figures for `C[C@@H]1[C@H]2c3ccccc3C[C@@H](c3ccccc32)N1Cc1ccccc1` were more than 5800 nM, more than 10000 nM and more than 8800 nM.
Take `C=CCN1[C@H](C)[C@H]2c3ccccc3C[C@H]1c1ccccc12`: the IC50 in test [1] was more than 4000 nM; in test [2] it was 2000 nM; in test [3], more than 9700 nM.
Taken in the same sequence, the figures for `CC(=O)N1[C@H](C)[C@H]2c3ccccc3C[C@H]1c1ccccc12` were more than 10000 nM, more than 9500 nM and more than 10000 nM.
Regarding `C[C@@H]1[C@H]2c3cc(Br)ccc3C[C@@H](c3ccc(Br)cc32)N1CC1CC1`, the concentration for half-maximal inhibition (IC50) is more than 4900 nM in test [1], 2050 nM in test [2] and more than 10000 nM in test [3].
Regarding `COc1cc2c(cc1OC)[C@@H]1c3cc(OC)c(OC)cc3[C@@H](C2)N(C)[C@H]1C`, the figures for the concentration for half-maximal inhibition (IC50) in test [1] and in test [3] were more than 10000 nM and more than 5700 nM, respectively. Also, the NA result in test [4] was “inactive”.
For the compound `CN1[C@@H]2Cc3ccccc3[C@@H](c3ccccc32)[C@@H]1CCCO`, the IC50 is more than 10000 nM in test [1], 1150 nM in test [2] and more than 10000 nM in test [3].
For `C[C@@H]1[C@H]2c3cc(Nc4ccccc4)ccc3C[C@@H](c3ccc(Nc4ccccc4)cc32)N1CC1CC1`, the values for the half-maximal inhibitory concentration (IC50) in test [1], in test [2] and in test [3] were 1200 nM, 82 nM and 890 nM, respectively.
Taken in the same sequence, the figures for `C[C@@H]1[C@H]2c3cc(NCc4ccccc4)ccc3C[C@@H](c3ccc(NCc4ccccc4)cc32)N1CC1CC1` were 31 nM, 7 nM and 49 nM.
With `C[C@@H]1[C@H]2c3cc(Br)ccc3C[C@@H](c3ccc(Br)cc32)N1C`, the concentration for half-maximal inhibition (IC50) amounted to 6920 nM in test [1], 360 nM in test [2] and 8840 nM in test [3].
Taken in the same sequence, the figures for `COc1ccc2c(c1)[C@H]1c3cc(OC)ccc3[C@H](C2)N2CCC[C@@H]12` were more than 10000 nM, 160 nM and 4040 nM.
In the same order, the values of `CN1[C@@H]2Cc3ccccc3[C@@H](c3ccccc32)[C@@H]1Cc1ccccc1` are 1710 nM, 1050 nM and 3440 nM.
In the same order, the values of `CC(=O)Oc1ccc2c(c1)[C@H]1c3cc(OC(C)=O)ccc3[C@H](C2)N2CCC[C@@H]12` are more than 6000 nM, 220 nM and 2900 nM.
